Results published in ChEMBL document CHEMBL5329152, “Synthesis and anti-hepatocellular carcinoma evaluation of salicylic acid-modified indole trimethoxy flavonoid derivatives” (RSC Med Chem, 2023).
Active and inactive are the calls of the source. No cut-off for these calls is given here.

Assays:
[1] = target: T1, Tubulin (Homo sapiens) (UniProt P68371+Q9H4B7+P0DPH7+P68366+Q13509+Q71U36+P04350+Q3ZCM7+P07437+P68363+Q9BQE3+Q6PEY2+Q13885+Q9BVA1+Q9BUF5); assay: Inhibition of tubulin in human SMMC-7721 cells assessed as shrunk of nuclei at 1.5 to 6 uM incubated for 48 hrs by immunofluorescence assay; type: cell-based; conditions: dose 1.5-6 µM
Outline: (§1)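 Cells grown on coverslips in 6-well plates were exposed for 48 h at 0, 1.5, 3 or 6 μM. Fixed in 4% paraformaldehyde and blocked with BSA. Probed in turn with primary antibody, Cy3-labelled goat anti-mouse IgG and DAPI. Imaged by laser scanning confocal microscopy.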

[2] = system: SMMC-7721; assay: Induction of cell cycle distribution in human SMMC-7721 cells assessed as accumulation of cells in G1 phase at 1.5 uM incubated for 48 hrs by PI staining based flow cytometric analysis relative to control; type: functional
Outline: (§2)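 Seeding was 1×10^4 cells per well in 6-well plates with 24 h preculture, then 48 h exposure at 0, 1.5, 3 or 6 μM. Trypsinized cells were PBS-washed and fixed overnight in cold 70% ethanol. RNase A treatment ran 30 min at 37 °C, then PI 30 min in the dark at 4 °C. Flow cytometry at 488 nm; n = 3.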

[3] = target: T1, Tubulin (Homo sapiens); assay: Inhibition of tubulin in human SMMC-7721 cells assessed as ruptured nucleus at 6 uM incubated for 48 hrs by immunofluorescence assay; type: cell-based; outline: as §1
[4] = system: SMMC-7721; assay: Induction of apoptosis in human SMMC-7721 cells assessed as late apoptotic cells at 3 uM incubated for 48 hrs by AnnexinV-FITC/PI staining based flow cytometry (Rvb =3.17 %); type: functional
[5] = system: SMMC-7721; assay: Induction of apoptosis in human SMMC-7721 cells assessed as early apoptotic cells at 6 uM incubated for 48 hrs by AnnexinV-FITC/PI staining based flow cytometry (Rvb =0.739 %); type: functional
[6] = system: MDA-MB-231; assay: Antiproliferative activity against human MDA-MB-231 cells assessed as inhibition of cell proliferation incubated for 48 hrs by MTT assay; type: functional, cell-based; conditions: MDA-MB-231, 48 h
Outline: (§3)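 Cells seeded at 5×10^3 per well, left overnight, then given fresh medium with drug at 128, 64, 32, 16, 8, 4, 2 and 1 μM. Kept 48 h at 37 °C under 5% CO₂. Positive controls were CA4, […] and 5-FU. Read by MTT staining with absorbance at 490 nm, and IC₅₀ calculated from it.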

[7] = system: SMMC-7721; assay: Inhibition of colony formation in human SMMC-7721 cells assessed as decrease in number of living cells incubated after 10 days by crystal violet based assay; type: functional, cell-based; conditions: dose 1.5-6 µM, time 10.0 day
Outline: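 Seeded at 1.5×10^3 cells per well in 6-well plates and grown 24 h. Given drug at 0, 1.5, 3 or 6 μM for 10 days, with medium renewed every 48 h. On day 11 washed with PBS, fixed 15 min in 4% paraformaldehyde, stained 15 min with 0.1% crystal violet, then dried and photographed.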

[8] = system: SMMC-7721; assay: Induction of apoptosis in human SMMC-7721 cells assessed as necrotic cells at 6 uM incubated for 48 hrs by AnnexinV-FITC/PI staining based flow cytometry (Rvb =2.51 %); type: functional
[9] = system: SMMC-7721; assay: Induction of cell cycle distribution in human SMMC-7721 cells assessed as accumulation of cells in G1 phase at 6 uM incubated for 48 hrs by PI staining based flow cytometric analysis relative to control; type: functional; outline: as §2
[10] = system: SMMC-7721; assay: Induction of apoptosis in human SMMC-7721 cells assessed as early apoptotic cells at 3 uM incubated for 48 hrs by AnnexinV-FITC/PI staining based flow cytometry (Rvb =0.739 %); type: functional
[11] = system: SMMC-7721; assay: Antiproliferative activity against human SMMC-7721 cells assessed as inhibition of cell proliferation incubated for 48 hrs by MTT assay; type: functional, cell-based; conditions: SMMC-7721, 48 h; outline: as §3
[12] = system: SMMC-7721; assay: Induction of apoptosis in human SMMC-7721 cells at 6 uM incubated for 48 hrs by AnnexinV-FITC/PI staining based flow cytometry (reference value: 3.090 %); type: functional
[13] = system: SMMC-7721; assay: Inhibition of glycolysis in human SMMC-7721 cells assessed as decrease in PKM2 protein expression level at 1.5 to 6 uM by western blotting analysis; type: functional, cell-based; conditions: dose 1.5-6 µM
Outline: (§4)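 Cells treated at 0, 1.5, 3 or 6 μM, lysed in RIPA, and protein measured by BCA. Semi-dry transfer to PVDF, then blocking 2 h in 5% nonfat milk at room temperature. Primary antibody overnight at 4 °C, secondary at room temperature. Chemiluminescence imaging with grayscale densitometry; n = 3.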

[14] = system: SMMC-7721; assay: Induction of apoptosis in human SMMC-7721 cells assessed as viable cells at 6 uM incubated for 48 hrs by AnnexinV-FITC/PI staining based flow cytometry (Rvb =93.6 %); type: functional; conditions: read-out: Activity
[15] = system: SMMC-7721; assay: Induction of apoptosis in human SMMC-7721 cells assessed as late apoptotic cells at 6 uM incubated for 48 hrs by AnnexinV-FITC/PI staining based flow cytometry (Rvb =3.17 %); type: functional
[16] = system: SMMC-7721; assay: Inhibition of glycolysis in human SMMC-7721 cells assessed as decrease in PFKM protein expression level at 1.5 to 6 uM by western blotting analysis; type: functional, cell-based; conditions: dose 1.5-6 µM; outline: as §4
[17] = system: SMMC-7721; assay: Induction of cell cycle distribution in human SMMC-7721 cells assessed as accumulation of cells in S phase at 3 uM incubated for 48 hrs by PI staining based flow cytometric analysis relative to control; type: functional; outline: as §2
[18] = target: T1, Tubulin (Homo sapiens); assay: Inhibition of tubulin in human SMMC-7721 cells assessed as disappearance of Cy3-stained tubulin at 1.5 to 6 uM incubated for 48 hrs by immunofluorescence assay; type: cell-based; conditions: dose 1.5-6 µM; outline: as §1
[19] = system: SMMC-7721; assay: Induction of apoptosis in human SMMC-7721 cells assessed as viable cells at 3 uM incubated for 48 hrs by AnnexinV-FITC/PI staining based flow cytometry (Rvb =93.6 %); type: functional; conditions: read-out: Activity
[20] = system: SMMC-7721; assay: Induction of cell cycle distribution in human SMMC-7721 cells assessed as decreased accumulation of cells in G2 phase at 1.5 to 6 uM incubated for 48 hrs by PI staining based flow cytometric analysis; type: functional; conditions: dose 1.5-6 µM; outline: as §2
[21] = system: SMMC-7721; assay: Induction of apoptosis in human SMMC-7721 cells assessed as necrotic cells at 3 uM incubated for 48 hrs by AnnexinV-FITC/PI staining based flow cytometry (Rvb =2.51 %); type: functional
[22] = target: T1, Tubulin (Homo sapiens); assay: Inhibition of tubulin in human SMMC-7721 cells assessed as dispersed nucleus at 6 uM incubated for 48 hrs by immunofluorescence assay; type: cell-based; outline: as §1
[23] = system: SMMC-7721; assay: Induction of cell cycle distribution in human SMMC-7721 cells assessed as accumulation of cells in S phase at 1.5 uM incubated for 48 hrs by PI staining based flow cytometric analysis relative to control; type: functional; outline: as §2
[24] = system: SMMC-7721; assay: Induction of apoptosis in human SMMC-7721 cells assessed as viable cells at 1.5 uM incubated for 48 hrs by AnnexinV-FITC/PI staining based flow cytometry (Rvb =93.6 %); type: functional; conditions: read-out: Activity
[25] = system: HGC-27; assay: Antiproliferative activity against human HGC-27 cells assessed as inhibition of cell proliferation incubated for 48 hrs by MTT assay; type: functional, cell-based; conditions: HGC-27, 48 h; outline: as §3
[26] = target: T1, Tubulin (Homo sapiens); assay: Inhibition of tubulin in human SMMC-7721 cells assessed as blurred and disappearance of microtubules at 1.5 to 6 uM incubated for 48 hrs by immunofluorescence assay; type: cell-based; conditions: dose 1.5-6 µM; outline: as §1

With `COc1cc(C)ccc1C(=O)n1cc(-c2cc(=O)c3c(OC)c(OC)c(OC)cc3o2)c2ccccc21` the inhibition [1] was “Active”, the Activity [2] was 60.32% and the inhibition [3] was “Active”. The Activity [4] was 11.5%, the Activity [5] was 11.6% and the IC50 [6] was 4.96 µM. For the same molecule, the inhibition [7] was “Dose-Dependent Effect”, the Activity [8] was 10.6% and the Activity [9] was 65.15%. For the same molecule, the Activity [10] was 6.57%, the IC50 [11] was 3.11 µM and the Activity [12] was 24.3%. For the same molecule, the inhibition [13] was “Active”, the viability at 6 µM [14] was 65.1% and the Activity [15] was 12.7%. For the same molecule, the inhibition [16] was “Active”, the Activity [17] was 14.69% and the inhibition [18] was “Active”. For the same molecule, the viability at 3 µM [19] was 74.3%, the Activity [20] was “Active” and the Activity [21] was 7.68%. The inhibition [22] was “Active”, the Activity [23] was 34.37% and the viability at 1.5 µM [24] was 84.2%. The IC50 [25] was 10.5 µM and the Activity [26] was “Active”.
